ChEMBL document CHEMBL2086287, “An efficient one-pot synthesis and photoinduced DNA cleavage studies of 2-chloro-3-(5-aryl-4,5-dihydroisoxazol-3-yl)quinolines” (Bioorg Med Chem Lett, 2012)

How the values were obtained:
[1] = system: Nucleic Acid; assay: Induction of Escherichia coli pUC19 DNA cleavage assessed as conversion of supercoiled DNA to nicked form of DNA at 60 uM treated after 2 hrs before UV-vis irradiation measured after 1 hr by ethidium bromide staining; format: nucleic-acid assay
How it was run: (§1)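 pUC-19 plasmid DNA photolysed at 365 nm for 2 h in 1:9 DMSO:Tris buffer ([…], pH 7.2) with test compound at 40–80 μM, 37 °C. A control lane without compound and dark-incubated samples were run alongside. Cleavage read by gel separation as the percentage of supercoiled (Form I) DNA converted to nicked (Form II) and linear (Form III) forms.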

[2] = system: Nucleic Acid; assay: Induction of Escherichia coli pUC19 DNA cleavage assessed as conversion of supercoiled DNA to nicked form of DNA at 40 uM […] by ethidium bromide staining; format: nucleic-acid assay; how it was run: as §1
[3] = system: Nucleic Acid; assay: Induction of Escherichia coli pUC19 DNA cleavage assessed as conversion of supercoiled form of DNA to nicked and linear form of DNA at 80 uM treated after 2 hrs before UV-vis irradiation measured after 1 hr by ethidium bromide staining

Row | Compound | Activity [1] [%] | Activity [2] [%] | Activity [3] [%]
1 | Clc1nc2ccccc2cc1C1CC(c2ccc(Br)cc2)=NO1 (stereo unspecified) | 50 | 20 | 85
2 | Clc1ccc(C2=NOC(c3cc4ccccc4nc3Cl)C2)cc1 (stereo unspecified) | 50 | 20 | 85
3 | COc1ccc(C2=NOC(c3cc4ccccc4nc3Cl)C2)cc1 (stereo unspecified) | 50 | 20 | 85
4 | O=[N+]([O-])c1ccc(C2=NOC(c3cc4ccccc4nc3Cl)C2)cc1 (stereo unspecified) | 50 | 20 | 85

Results, then the compound that gave them:

Row | Activity [1] [%] | Activity [2] [%] | Activity [3] [%] | Compound
5 | 50 | 20 | 85 | Clc1nc2ccccc2cc1C1CC(c2ccccc2)=NO1 (stereo unspecified)
6 | 50 | 20 | 85 | Cc1ccc(C2=NOC(c3cc4ccccc4nc3Cl)C2)cc1 (stereo unspecified)
7 | 50 | 20 | 85 | Oc1ccc(C2=NOC(c3cc4ccccc4nc3Cl)C2)cc1 (stereo unspecified)
